Screening data as filed in PubChem.
A selection: hits, their analogues and other compounds. The true share with any hit is near 1.8%.
MBD2 DNA inh: inhibitors of human MBD2 binding to methylated oligonucleotide | Q9UBB5 | TR-FRET | inhibition, % at 4.4 µM | 370,000 compounds, 0.31% hits | AID 686964; in the data active = inhibition above about 13%
CASP6 VEID inh: blocks human caspase-6 cleavage activity; P55212; purified caspase-6, Z-VEID-R110 cleavage fluorescence; inhibition, % at 12.5 µM; 350,000 compounds, 0.53% hits;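 active = mean inhibition across replicates at least about 35%, with every replicate also reaching that limit, limit read from the data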
Target sequence (P55212 24-179 limits assumed): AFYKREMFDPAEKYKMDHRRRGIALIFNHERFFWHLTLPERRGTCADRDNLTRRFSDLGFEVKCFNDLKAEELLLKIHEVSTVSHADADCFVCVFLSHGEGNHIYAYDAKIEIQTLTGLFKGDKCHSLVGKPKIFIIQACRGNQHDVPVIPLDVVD
Target sequence (P55212 194-293 limits assumed): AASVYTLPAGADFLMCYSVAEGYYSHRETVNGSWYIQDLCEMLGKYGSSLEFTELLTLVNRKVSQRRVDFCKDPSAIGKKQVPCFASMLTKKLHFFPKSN
TDP2 inh: blocks human TDP2 phosphodiesterase activity | O95551 | recombinant TDP2, T5PNP hydrolysis, p-nitrophenol absorbance 415 nm | inhibition, % at 12.8 µM | 370,000 compounds, 0.34% hits;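 active = inhibition above the mean of all tested compounds plus 3 SD, set per campaign, cut at about 25% in these data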
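Assay system: recombinant human TDP2 / Reagent: T5PNP substrate at 5 mM, a TopII-DNA adduct mimic / Measured by: epi absorbance from released p-nitrophenol / Evaluation: % inhibition relative to enzyme-containing and enzyme-free wells / Control set: enzyme-free and DMSO wells / Replicates: each compound tested once, singlicate / Schedule: enzyme reaction with compound for 2 h at 37 °C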
LEDGF integ inh: blocks HIV-1 LEDGF/p75-dependent DNA integration. TR-FRET IN-LEDGF/p75 DNA integration, Eu/Cy5. inhibition, % at 3.7 µM. 370,000 compounds, 0.64% hits. AID 743269;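 active = inhibition above the screen-wide mean plus 3 SD, cut at about 13% in these data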;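 note: signal is the Cy5 over europium emission ratio at 671 and 618 nm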
NSD2 HMT inh: inhibitors of human histone methyltransferase NSD2 | O96028 | NSD2 peptide methylation, AlphaScreen, 120 min | inhibition, % at 12.5 µM | 310,000 compounds, 0.54% hits; in the data active = inhibition above about 50%
UHRF1 binding: human UHRF1 methylated DNA binding inhibitors; Q96T88; UHRF1 binding to methylated oligo, TR-FRET; inhibition, % at 4.4 µM; 370,000 compounds, 0.75% hits; in the data active = inhibition above about 21%;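 note: UHRF1 SRA domain binding a hemimethylated CpG hairpin DNA probe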
IN multimer act: HIV-1 integrase multimerization activation, counter-screen; 2,000 compounds, 17% hits; shares compounds with LEDGF integ inh; TR-FRET HIV-1 integrase multimerization, biochemical; activation, % at 7.7 µM; in the data active = activation above about 8.9%
TRFRET interf: TR-FRET optical interference, LEDGF/p75 integration counter-screen | inhibition, % at 7.7 µM | shares compounds with LEDGF integ inh | TR-FRET optical interference counterscreen, HIV-1 IN multimerization | 2,000 tested, under 10 active;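 active = inhibition above the mean over all tested compounds plus 3 SD, which no compound reached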
LEDGF integ conf: confirmation of HIV-1 LEDGF/p75-dependent integration inhibitors. TR-FRET LEDGF/p75-dependent HIV-1 integration, biochemical. 2,000 compounds, 36% hits. inhibition, % at 3.7 µM. shares compounds with LEDGF integ inh. AID 1053136; in the data active = inhibition above about 14%
A number is an active result; 0 = inactive; - = no result shown.

SMILES	MBD2 DNA inh	CASP6 VEID inh	TDP2 inh	LEDGF integ inh	NSD2 HMT inh	UHRF1 binding	IN multimer act	TRFRET interf	LEDGF integ conf
Cc1ccc(C)c(OCCC(=O)OCC(=O)c2c(N)n(C)c(=O)n(C)c2=O)c1	0	0	0	24	0	0	0	0	0
O=C(c1ccccc1)c1ccc(O)c(O)c1O	0	73	0	22	-	0	0	0	42
Cc1nnc(NC(=O)CSc2nnc(C)n2Cc2ccccc2)s1	0	-	0	0	0	0	-	-	-
NC(=O)c1c(NC(=O)CSc2nnc(Cc3ccccc3)n2Cc2ccco2)sc2c1CCC2	0	-	0	0	0	0	-	-	-
CN(Cc1ccco1)c1ncnc2ccc(-c3ccccc3Cl)cc12	0	0	0	0	-	0	-	-	-
CN(C)C(=O)c1cc2c(c(-c3cccc(-c4ccc(F)cc4)c3)n1)[C@H](CCO)N([S@@](=O)C(C)(C)C)C2	-	0	-	-	-	-	-	-	-
CC(=O)c1c(C)[nH]c(C(=O)Nc2ccccn2)c1C	0	0	0	0	0	0	-	-	-
C[C@@H]1CN([C@@H](C)CO)C(=O)Cc2cc(NC(=O)CCCCCC(=O)Nc3ccccc3N)ccc2O[C@@H]1CN(C)Cc1ccccc1	-	0	-	-	-	-	-	-	-
COc1ccc(C(C#N)CC(=O)c2ccc(OCc3ccccc3)c(OC)c2)cc1OC (stereo not drawn)	0	-	0	60	0	0	0	0	0
CC1CN(C)C(C)C/C1=N/Oc1ccccc1[N+](=O)[O-] (stereo not drawn)	0	0	0	26	0	0	0	0	0
O=C1C[C@@H](O)[C@H](O)c2cccc(O)c21	0	-	0	18	-	0	0	0	0
CN1CCN(CP(=O)(N2CCOCC2)N2CCOCC2)CC1	0	-	0	27	0	0	0	0	0
C[C@H](CO)N1C[C@H](C)[C@H](CN(C)C(=O)c2ccncc2)Oc2ncc(C#CC3CCCC3)cc2C1=O	-	0	-	-	-	-	-	-	-
CN1[C@H](C(=O)NCC2CCCCC2)[C@@H](CO)[C@@H]2Cn3c(cccc3=O)[C@@H]21	-	0	-	-	-	-	-	-	-
CN(CCc1ccccc1)C(=O)c1ccc(NC(=O)Cc2cccc(NC(=O)C3CCN(C(=O)c4ccccc4)CC3)c2)cc1	0	0	0	21	-	0	0	0	0
COc1ccccc1CNC(=O)C[C@H]1C[C@H]2c3cc(NC(=O)NC4CCCC4)ccc3O[C@H]2[C@H](CO)O1	-	0	-	-	-	-	-	-	-
COCC(=O)N(C)C[C@H]1Oc2cc(C3=CCCCC3)ccc2S(=O)(=O)N([C@@H](C)CO)C[C@H]1C	-	0	-	-	-	-	-	-	-
COc1ccc(CCNC(=O)c2cc(Cl)nc3ccccc23)cc1	0	0	0	15	0	0	0	0	0
OC[C@@H]1[C@H](c2ccc(C#Cc3ccccc3)cc2)[C@H]2CN(Cc3cncnc3)CCCCN12	-	0	-	-	-	-	-	-	-
CN=c1scc(-c2cccs2)n1/N=C/c1ccc(O)c(O)c1O	0	0	0	28	0	0	0	0	42
O=C(CSc1nnc(CNC(=O)c2cccc(C(F)(F)F)c2)o1)NC1CCCC1	0	0	0	45	0	0	0	0	0
Cc1noc(C)c1NC(=O)Nc1cccc2c1O[C@H](CN(C)Cc1ccc(C(=O)Nc3ccccc3N)cc1)[C@@H](C)CN([C@@H](C)CO)C2=O	-	0	-	-	-	-	-	-	-
Cc1ccc(C(C)C)c(OCCCN2C(=O)NC(C)(C)C2=O)c1	0	0	0	0	0	0	-	-	-
CN(C)c1ccc(N/C=C/C(=O)c2ccco2)cc1	0	-	0	38	0	0	11	0	0
CCC(=O)Nc1ccc2c(c1)C(=O)N(C)[C@H]1CC[C@@H](CC(=O)NCC3CCCCC3)O[C@@H]1CO2	-	0	-	-	-	-	-	-	-
SMILES	MBD2 DNA inh	CASP6 VEID inh	TDP2 inh	LEDGF integ inh	NSD2 HMT inh	UHRF1 binding	IN multimer act	TRFRET interf	LEDGF integ conf
O=C(CSc1nnc(Cc2cccs2)n1C1CCCCC1)N1CCCc2ccccc21	0	-	0	14	0	0	0	0	0
O=C(C[C@@H]1C=C[C@@H](NS(=O)(=O)c2ccc(F)cc2)[C@H](CO)O1)NCCc1ccncc1	-	0	-	-	-	-	-	-	-
COc1ccc(NS(=O)(=O)c2cccs2)c(OC)c1	0	-	0	0	0	0	-	-	-
COc1ccc2c3c(n(C)c2c1)[C@@H](CO)N(Cc1ccncc1)CC31CCN(C(=O)C2CCCCC2)CC1	-	0	-	-	-	-	-	-	-
Cc1ccc(S(=O)(=O)N(C)C[C@@H]2Oc3ccc(NC(=O)c4ccncc4)cc3CC(=O)N([C@@H](C)CO)C[C@@H]2C)cc1	-	0	-	-	-	-	-	-	-
COc1ccc(N=C2NC(=O)/C(=C\C=C\c3ccco3)S2)cc1	0	-	0	22.7	0	0	16.4	0	55.0
N#Cc1nc(COc2ccccc2Cl)oc1N1CCCC1	0	0	0	19	0	0	0	0	0
Cc1cc(-c2csc(N)n2)c(C)n1C	0	-	0	21.6	0	0	0	0	53.0
COc1cccc(C#Cc2ccc3c(c2)[C@@H]2[C@@H](CCN2C(=O)CC2CC2)[C@H](CO)N3)c1	-	0	-	-	-	-	-	-	-
Cc1cc(-c2csc(N)n2)c(C)n1Cc1ccco1	0	0	0	24.1	0	0	16.9	0	80.2
